Data published in ChEMBL document CHEMBL4725282, “Discovery of a Conformationally Constrained Oxazolidinone with Improved Safety and Efficacy Profiles for the Treatment of Multidrug-Resistant Tuberculosis” (J Med Chem, 2020).
Converted amounts (≈) assume the structure as drawn. The source made the active and inactive calls. The calls are words filed in the database; no cut-off is given here.

Experiments:
[1] = test system: Mycobacterium tuberculosis; experiment: Antitubercular activity against Mycobacterium tuberculosis H37Rv incubated for 7 days by microplate alamar blue assay; format: functional; conditions: Mycobacterium tuberculosis, H37Rv, 168 h, time 7 day; read-out: MIC
Method in brief: (§1)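 MIC determined by microplate alamar blue assay (MABA) following a published protocol.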

[2] = test system: Vero; experiment: Cytotoxicity against African green monkey Vero cells assessed as reduction in cell viability measured after 48 hrs by MTT assay; format: cell-based; conditions: Chlorocebus sabaeus
Method in brief: (§2)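 Cytotoxicity on Vero or HepG2 cells by MTT assay, run as previously reported.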

[3] = Inhibition of mitochondrial protein synthesis in rat H9c2 cells measured after 5 days by ELISA; format: cell-based; conditions: H9c2, 120 h
Method in brief: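 H9C2 cells in DMEM with 10% FBS, seeded 1500/well. After 18 h, compound added at final 0.03–200 μM (3-fold series), then 5 days at 37 °C, 5% CO2; 0.5% DMSO negative control. MPS inhibition read by MitoBiogenesis In-Cell ELISA; IC50 calculated.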

[4] = Stability in CD-1 mouse liver microsome assessed as parent compound remaining at 1 uM measured after 30 mins in presence of NADPH by LC-MS/MS analysis; format: ADME; conditions: liver microsomes, read-out: Stabilty
Method in brief: (§3)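 Liver microsomes (male CD-1 mouse or pooled human), 1 mg/mL protein, compound 1 µM, 37°C with shaking. Started with 1 mM NADPH or run without cofactor. Quenched with ice-cold ACN/MeOH containing internal standard. Parent quantified by LC-MS/MS; 30 min concentration normalised to time zero.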

[5] = Stability in CD-1 mouse liver microsome at 1 uM measured after 30 mins in absence of NADPH by LC-MS/MS analysis; format: ADME; conditions: microsomes, 0.5 h; method in brief: as §3
[6] = test system: Mycobacterium tuberculosis; experiment: Antitubercular activity against Mycobacterium tuberculosis isolate 12525 incubated for 7 days by microplate alamar blue assay; format: functional; conditions: isolate 12525, 168 h, time 7 day; method in brief: as §1
[7] = test system: HepG2; experiment: Cytotoxicity against human HepG2 cells assessed as reduction in cell viability measured after 48 hrs by MTT assay; format: cell-based; conditions: HepG2, 48 h; method in brief: as §2
[8] = target: T1, Amine oxidase [flavin-containing] A (Homo sapiens, UniProt P21397); experiment: Inhibition of recombinant human MAOA expressed in baculovirus infected insect cells using kynuramine as substrate measured after 20 mins by LC-MS/MS analysis
T1 sequence (P21397 whole entry): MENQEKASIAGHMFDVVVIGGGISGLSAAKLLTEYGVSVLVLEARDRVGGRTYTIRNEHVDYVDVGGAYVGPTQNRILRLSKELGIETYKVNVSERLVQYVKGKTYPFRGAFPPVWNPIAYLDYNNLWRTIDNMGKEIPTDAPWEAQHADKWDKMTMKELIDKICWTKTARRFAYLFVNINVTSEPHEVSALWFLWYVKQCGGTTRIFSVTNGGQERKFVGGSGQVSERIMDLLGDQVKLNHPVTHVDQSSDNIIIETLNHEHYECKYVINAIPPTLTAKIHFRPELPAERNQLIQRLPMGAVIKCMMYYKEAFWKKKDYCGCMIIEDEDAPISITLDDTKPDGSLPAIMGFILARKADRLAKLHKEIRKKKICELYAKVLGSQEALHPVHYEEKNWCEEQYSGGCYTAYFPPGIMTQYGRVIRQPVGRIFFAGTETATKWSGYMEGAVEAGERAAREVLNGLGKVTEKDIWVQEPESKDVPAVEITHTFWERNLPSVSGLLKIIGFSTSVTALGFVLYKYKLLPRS
Method in brief: (§4)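 Recombinant human MAO-A or MAO-B (50 μg/mL) in 100 mM potassium phosphate pH 7.4 with 5 mM MgCl2. Kynuramine substrate at 50 μM (MAO-A) or 25 μM (MAO-B). […] 4-Hydroxyquinoline formation measured by LC-MS/MS versus vehicle; IC50 derived.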

[9] = target: T2, Amine oxidase [flavin-containing] B (Homo sapiens, UniProt P27338); experiment: Inhibition of recombinant human MAOB expressed in baculovirus infected insect cells using kynuramine as substrate measured after 20 mins by LC-MS/MS analysis; method in brief: as §4
T2 sequence (P27338 whole entry): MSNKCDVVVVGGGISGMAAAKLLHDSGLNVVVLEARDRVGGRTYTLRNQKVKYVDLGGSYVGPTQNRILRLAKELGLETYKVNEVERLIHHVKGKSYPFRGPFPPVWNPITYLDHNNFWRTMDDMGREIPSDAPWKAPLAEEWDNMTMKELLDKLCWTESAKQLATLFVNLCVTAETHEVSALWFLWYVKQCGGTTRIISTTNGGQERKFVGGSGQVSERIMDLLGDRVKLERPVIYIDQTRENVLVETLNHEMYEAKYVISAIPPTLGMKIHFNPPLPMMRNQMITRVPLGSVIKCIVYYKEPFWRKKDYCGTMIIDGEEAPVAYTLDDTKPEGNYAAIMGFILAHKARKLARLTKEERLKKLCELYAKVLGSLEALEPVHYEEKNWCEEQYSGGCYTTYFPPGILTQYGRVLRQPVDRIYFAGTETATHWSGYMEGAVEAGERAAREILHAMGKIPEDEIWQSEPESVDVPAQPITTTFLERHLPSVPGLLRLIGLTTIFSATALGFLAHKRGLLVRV

[10] = test system: Mycobacterium tuberculosis; experiment: (§5) Antitubercular activity against Mycobacterium tuberculosis H37Rv infected in Balb/c mouse assessed as lung bacterial burden by measuring colony forming unit at 100 mg/kg/day, po administered via gavage 5 times per week for 3 weeks starting from 10 days post-infection and measured 24 hrs post last dose (reference value: 7.102 +/- 0.152 log10CFU); format: functional; conditions: time 22 day
Method in brief: (§6)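 Female SPF BALB/c mice, 6 per group, aerosol-infected with M. tuberculosis H37Rv to deposit 50-100 bacilli per lung. Compound suspended in 0.5% CMC, given by oral gavage from day 10 post-infection, 5 times per week for 3 weeks; controls got 0.5% CMC. Lungs harvested the day after the last dose, homogenised, diluted in HBSS, plated on 7H11 agar in duplicate, incubated 3 weeks at 37 °C. Result expressed as mean log10 CFU; t-test versus control.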

[11] = Toxicity in Mycobacterium tuberculosis H37Rv infected Balb/c mouse assessed as change in body weight at 100 mg/kg/day, po administered via gavage 5 times per week for 3 weeks starting from 10 days post-infection (reference value: 21.29 +/- 0.84 g); format: organism-based; conditions: in vivo, 504 h, time 21 day
[12] = test system: Mycobacterium tuberculosis; experiment: Antitubercular activity against Mycobacterium tuberculosis H37Rv infected in Balb/c mouse assessed as reduction in lung bacterial burden at 50 to 100 mg/kg/day, po administered via gavage 5 times per week for 3 weeks starting from 10 days post-infection and measured 24 hrs post last dose; format: functional, organism-based; conditions: dose mg/kg/day 50-100, time 22.0 day; method in brief: as §6
[13] = test system: Mycobacterium tuberculosis; experiment: as §5, with “25” for “100”; format: functional; conditions: time 22 day; method in brief: as §6
[14] = Toxicity in Mycobacterium tuberculosis H37Rv infected Balb/c mouse assessed as change in body weight at 25 mg/kg/day, po administered via gavage 5 times per week for 3 weeks starting from 10 days post-infection (reference value: 21.29 +/- 0.84 g); format: organism-based; conditions: in vivo, 504 h, time 21 day
[15] = test system: Mycobacterium tuberculosis; experiment: Antitubercular activity against Mycobacterium tuberculosis H37Rv infected in Balb/c mouse assessed as reduction in lung bacterial burden at 25 to 100 mg/kg/day, po administered via gavage 5 times per week for 3 weeks starting from 10 days post-infection and measured 24 hrs post last dose; format: functional, organism-based; conditions: dose mg/kg/day 25-100, time 22.0 day; method in brief: as §6

Which MIC [1] does the source give for `CC(=O)NC[C@H]1CN(c2ccc(N3CCSCC3)c(F)c2)C(=O)O1` [SUTEZOLID] here?
Its MIC is 0.1 µg/mL (≈ 0.283 µM).

What about the IC50 [2] of the same compound?
Its IC50 is greater than 64 µg/mL.

What about the IC50 [3] of the same compound?
The IC50 was 8.17 µM.

And the remaining at 0.5 h, 1 µM [4]?
Its remaining at 0.5 h, 1 µM is 54.8%.

And the Stabilty [5]?
Its Stabilty is “Stable”.

And the MIC [6]?
The MIC was 0.06 µg/mL (≈ 0.17 µM).

What about the IC50 [7] of the same compound?
Its IC50 is greater than 64 µg/mL.

And the IC50 [8]?
The IC50 was 13 µM.

What about the IC50 [9] of the same compound?
The IC50 was 700 nM.

For `CC(=O)NC[C@H]1CN(c2ccc(N3CCOCC3)c(F)c2)C(=O)O1` [LINEZOLID], which MIC [1] is on record?
Its MIC is 0.32 µg/mL (≈ 0.949 µM).

What about the IC50 [3] of the same compound?
The IC50 was 7.98 µM.

What about the remaining at 0.5 h, 1 µM [4] of the same compound?
The remaining at 0.5 h, 1 µM was 111%.

And the Stabilty [5]?
The Stabilty was “Stable”.

And the MIC [6]?
The MIC was 0.23 µg/mL (≈ 0.682 µM).

What about the Activity [10] of the same compound?
The Activity was 4.136 log10CFU.

What about the Activity [11] of the same compound?
The Activity was 20.83 g.

What about the Activity [12] of the same compound?
Its Activity is “Active”.

Which MIC [1] does the source give for `NNC(=O)c1ccncc1` [ISONIAZID] here?
The MIC was 0.03 µg/mL (≈ 0.219 µM).

And the MIC [6]?
Its MIC is greater than 10 µg/mL.

What about the Activity [13] of the same compound?
Its Activity is 1.929 log10CFU.

And the Activity [14]?
Its Activity is 21.3 g.

Which Activity [15] does the source give for `CC(=O)NC[C@@H]1OC(=O)N2c3cc(F)c(N4CCSCC4)cc3OC[C@@H]12` here?
The Activity was “Active”.
